Measurements as given in paper PMC4876925 (Nano research, 2016).
Residues, ends and D or L forms follow the SMILES beside them.

What was measured:
[1] = target: recombinant human His-tagged CD13 (Homo sapiens, UniProt P15144); experiment: CD13 enzymatic activity assay; format: biochemical
αvβ3 = αvβ3 (Homo sapiens, UniProt P05106+P06756); experiment: Integrin competitive binding assay with CisoDGRC-peroxidase
[2] = cited from earlier work
WEHI-164 fibrosarcoma = experiment: Anti-tumor activity in the WEHI-164 fibrosarcoma model; format: in vivo, BALB/c female mice; conditions: dose-escalation, i.v.
In short: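 Female BALB/c mice, 6–7 weeks old, received 1.5 × 10^6 WEHI-164 cells s.c. in the left flank. On day 5, mice got single i.v. doses of TNF-loaded gold nanoparticles (1–4 or 9–16 bioactive TNF molecules/nanoparticle) in 0.9% NaCl with 100 µg/mL HSA. Tumors were measured with calipers and volumes from day 5 to day 9 were normalized to day 5. Data are mean ± SE from 1–7 independent experiments, 6 mice each.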

N=C(N)NCCC[C@@H]1NC(=O)CNC(=O)[C@H](CC(N)=O)NC(=O)CNC(=O)[C@H](CS)NC(=O)CNC1=O [N1, c(CGNGRG)] (cyclo(CGNGRG))
CD13 inhibition efficiency relative to NGR-2C(Y) ([1]; enzyme inhibition, 30 min at 37 °C): 5–6 fold
Binding efficiency to CD13 relative to CNGRC (NGR-2C) and c(CNGRGG) (N3) ([1]; recombinant soluble CD13, enzyme binding and inhibition experiments): 6–10 fold
EC50 (αvβ3): 10 µM

CNGRC (disulfide) [NGR-2C]
Half-life of asparagine (deamidation) [2]: 3 to 4 h

CNGRCG-TNF (disulfide) [NGR-TNF]
Shape of dose-response curve (tumor growth day 5 to day 9) (WEHI-164 fibrosarcoma): U-shaped dose-response curve
